ERAP1 inh: human ERAP1 aminopeptidase inhibitors, primary screen, biochemical, single point, plate reader; Endoplasmic reticulum aminopeptidase 1 (Homo sapiens), Q9NZ08; recombinant ERAP1, Leu-AMC fluorescence, 60 min; inhibition, % at 10.7 µM; 340,000 tested, 0.15% active;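 active means mean replicate inhibition of at least 30%, or all replicates individually reaching that 30% level; inactive means mean below 30% and not every replicate reaching it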
Target sequence (Q9NZ08 whole entry, looked up): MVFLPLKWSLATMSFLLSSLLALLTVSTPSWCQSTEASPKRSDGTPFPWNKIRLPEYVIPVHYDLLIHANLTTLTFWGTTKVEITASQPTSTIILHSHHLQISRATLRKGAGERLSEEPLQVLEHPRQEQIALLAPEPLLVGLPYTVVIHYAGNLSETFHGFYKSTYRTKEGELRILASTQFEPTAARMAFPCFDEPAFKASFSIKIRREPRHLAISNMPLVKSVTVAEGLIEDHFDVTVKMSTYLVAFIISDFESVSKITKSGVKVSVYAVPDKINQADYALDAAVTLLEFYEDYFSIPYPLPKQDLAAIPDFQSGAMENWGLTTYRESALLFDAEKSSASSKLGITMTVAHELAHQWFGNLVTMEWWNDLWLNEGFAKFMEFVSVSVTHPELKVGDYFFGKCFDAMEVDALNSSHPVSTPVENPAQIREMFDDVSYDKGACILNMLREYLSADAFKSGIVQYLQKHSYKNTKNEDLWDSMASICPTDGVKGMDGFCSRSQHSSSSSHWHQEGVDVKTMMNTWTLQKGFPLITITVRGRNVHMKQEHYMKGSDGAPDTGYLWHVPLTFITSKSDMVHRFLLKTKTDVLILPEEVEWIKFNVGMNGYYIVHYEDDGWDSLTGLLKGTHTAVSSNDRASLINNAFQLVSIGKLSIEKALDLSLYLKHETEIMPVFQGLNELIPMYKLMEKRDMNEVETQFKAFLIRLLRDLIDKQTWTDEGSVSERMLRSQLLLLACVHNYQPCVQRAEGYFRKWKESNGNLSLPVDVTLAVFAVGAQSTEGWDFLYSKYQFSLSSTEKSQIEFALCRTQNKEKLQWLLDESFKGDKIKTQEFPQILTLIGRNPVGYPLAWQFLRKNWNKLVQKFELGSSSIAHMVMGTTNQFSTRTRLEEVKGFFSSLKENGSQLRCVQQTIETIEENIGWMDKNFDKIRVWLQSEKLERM
SIRT5 inh: SIRT5 desuccinylase inhibitors, primary screen, biochemical, fluorescence imaging, single point, set 5; NAD-dependent protein deacylase sirtuin-5, mitochondrial (Homo sapiens), Q9NXA8; Purified SirT5, succinyl-peptide AMC, trypsin-coupled fluorescence; inhibition, % at 15 µM; 330,000 tested, 1.1% active; in the data active means inhibition above about 15%
PGC1a acetyl inh: inhibitors of PGC1a acetylation signal, primary screen, cell-based, U2OS, AlphaScreen, inhibitor mode; AlphaScreen anti-acetyl-lysine; with virally co-expressed GCN5 acetyltransferase; inhibition, % at 15.6 µM; 350,000 tested, 0.17% active;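 active means every replicate shows inhibition of at least 40%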
FN deposition inh: inhibitors of fibronectin matrix deposition, primary screen, AH1F cells, Alexa488-fibronectin fluorescence, plate reader; AID 743247, 2014; 350,000 tested, 0.086% active; inhibition, % at 12.6 µM; AH1F fibroblasts, overnight;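 active means mean inhibition across replicates of 30% or more, regardless of how many single replicates reach that level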
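Material: AH1F fibroblasts assembling fluorescent fibronectin matrix; amount: 10000 AH1F cells/well; medium: DMEM, 2% serum; reagent: Alexa488-fibronectin, 24 nM final in well; dosing: single compound dose, delivered by pin transfer; incubation: 1 h adhesion, overnight exposure; detection: fluorescence after three HBSS washes, excitation 485 nm, emission 525 nm; measure: fibronectin deposition inhibition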
FGF22 binding: binders of human FGF22 protein, primary screen, FGF22 synaptogenesis inhibitor project, biophysical, thermal shift, single point; AID 651658, 2012; recombinant FGF22 thermal shift, SYPRO orange fluorescence; percent of sucrose octasulfate shift, DMSO zero; 340,000 tested, 1.5% active; activity (Tm shift, normalised), % at 9.99 µM; Fibroblast growth factor 22 (Homo sapiens), Q9HCT0;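 active means mean Tm shift, scaled 0 neutral to 100 positive control, at about 1.3% or above, every replicate too, limit read from the data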
Of the large screens only hits and unclear results are named; the others gave an inactive call; ! = not confirmed by another sample. Shown are actives, neighbours in structure and some others; about 2.2% of the full set was active somewhere.

O=C(CSc1nnc(-c2ccco2)o1)N1CCOCC1	none (no result: ERAP1 inh, SIRT5 inh, FN deposition inh, FGF22 binding)
COc1ccc2c3c([nH]c2c1)[C@H](CO)N(Cc1nccs1)CC31CN(C(=O)C2CCCC2)C1	none (no result: PGC1a acetyl inh, FN deposition inh)
O=c1c([N+](=O)[O-])c(NCCN2CCCCCC2)c2ccccc2n1-c1ccccc1	FGF22 binding 42.9 (no result: PGC1a acetyl inh)
O=C(NCCNc1ccc([N+](=O)[O-])cc1C(F)(F)F)c1cccc(F)c1	none (no result: ERAP1 inh, SIRT5 inh, PGC1a acetyl inh, FGF22 binding)
CCC1(c2ccc(F)cc2)NC(=O)N(CC(=O)Nc2cccc(S(=O)(=O)N3CCCCC3)c2)C1=O (stereo not given)	SIRT5 inh 15.4
CC(=O)N/N=C(\C)CC(=O)Nc1ccc2c(c1)OCCO2	FGF22 binding 43.3
CCc1ccc([C@@H]2CC=C(C(=O)O)[C@H](c3ccc(C(C)(C)C)cc3)N2S(=O)(=O)c2ccc(C)cc2)cc1	SIRT5 inh 22.3 (no result: FN deposition inh)
C[C@@H]1CN([C@H](C)CO)S(=O)(=O)c2ccc(C#CC3CCCC3)cc2O[C@H]1CN(C)C(=O)Cc1ccccc1	SIRT5 inh 17!
C[C@@H]1CCCCO[C@H](CN(C)Cc2ccccc2)[C@H](C)CN([C@H](C)CO)C(=O)c2cc(NC(=O)CCC(F)(F)F)ccc2O1	SIRT5 inh 19.4
O=C(Cc1ccc([N+](=O)[O-])cc1)Nc1cccc(C(F)(F)F)c1	FGF22 binding 44
Cc1noc(C)c1NC(=O)Nc1ccc2c(c1)C(=O)N([C@@H](C)CO)C[C@@H](C)[C@H](CN(C)C(=O)c1ccccc1)OCCCC[C@@H](C)O2	none (no result: FN deposition inh)
CO[C@H]1CN(C)C(=O)c2cc(NC(C)=O)ccc2OC[C@H](C)N(C(=O)c2cccnc2)C[C@H]1C	none
C[C@@H]1CN([C@H](C)CO)C(=O)c2cc(NS(=O)(=O)c3ccc(F)cc3)ccc2O[C@@H](C)CCCCO[C@@H]1CN(C)S(=O)(=O)c1ccc(Cl)cc1	SIRT5 inh 26
COc1ccc(Cl)cc1C(=O)NNC(=O)CCNC(C)=O	none (no result: PGC1a acetyl inh, FN deposition inh)
CC(C)(C)c1cc(N)n2nc(C(C)(C)C)cc2n1	FGF22 binding 44 (no result: SIRT5 inh, PGC1a acetyl inh, FN deposition inh)
CC(=O)NC(c1cccc(F)c1)c1nc(-c2cccc(C(C)C)c2)cs1 (stereo not given)	PGC1a acetyl inh 100 (no result: SIRT5 inh)
COc1ccccc1NC(=O)N1CCCCN2[C@H](CO)[C@H](c3ccc(-c4cccc(F)c4)cc3)[C@@H]2C1	SIRT5 inh 16 (no result: FN deposition inh)
CN(C)CC(=O)Nc1ccc2c(c1)[C@@H]1C[C@@H](CC(=O)N(C)C)O[C@@H](CO)[C@@H]1O2	none
Cc1cc(C(=O)Nc2cccc3c2O[C@H](CN(C)S(=O)(=O)c2ccc(F)cc2)[C@@H](C)CN([C@@H](C)CO)C3=O)n(C)n1	none (no result: FN deposition inh)
O=C(CN1CCOCC1)N1CCCCN2[C@@H](CO)[C@@H](c3ccc(C#Cc4ccccc4)cc3)[C@@H]2C1	none (no result: FN deposition inh)
C[C@H](CO)N1C[C@H](C)[C@@H](CN(C)Cc2ccc(-c3ccccc3)cc2)Oc2c(NC(=O)Nc3ccc(C(F)(F)F)cc3)cccc2C1=O	SIRT5 inh 2.6
Cc1ccc(NC(=O)c2ccco2)c([N+](=O)[O-])c1	FGF22 binding 43.5
C[C@H]1CCCCO[C@H](CN(C)CC2CC2)[C@@H](C)CN([C@@H](C)CO)C(=O)c2cc(NS(=O)(=O)c3ccc(F)cc3)ccc2O1	none (no result: FN deposition inh)
COc1ccc(C=C2CS(=O)(=O)CC(=Cc3ccc(OC)cc3)C2=O)cc1	FGF22 binding 44 (no result: SIRT5 inh, PGC1a acetyl inh)
COC(=O)CSc1nnc(-c2ccc3c(c2)OCO3)n1C	none (no result: ERAP1 inh, SIRT5 inh, FGF22 binding)
COC(=O)[C@@H]1CCCN1C(=O)CCc1nnc(CCc2c[nH]c3ccccc23)o1	none
CC(C)CC#Cc1ccc2c(c1)O[C@@H](CN(C)Cc1ccc3c(c1)OCO3)[C@H](C)CN([C@H](C)CO)S2(=O)=O	SIRT5 inh inconclusive, PGC1a acetyl inh 53.4 (no result: FGF22 binding)
O=C(C[C@H]1C[C@@H]2c3cc(NS(=O)(=O)c4ccc(F)cc4)ccc3O[C@@H]2[C@H](CO)O1)N1CCc2ccccc2C1	none
Cc1ccc(S(=O)(=O)CCSC(=N)N)cc1	FGF22 binding 44
COC(=O)CC1=C(C)C(=O)CC2C(C)(C)CCCC12C (stereo not given)	SIRT5 inh 18 (no result: FN deposition inh)
CC(=O)Oc1ccccc1C(=O)OCO/N=[N+](\[O-])N1CCCC1	none (no result: FN deposition inh)
O=C(O)c1ccc(-n2cccc2/C=C2/SC(=O)N(CC(=O)N3CCCC3)C2=O)cc1	SIRT5 inh 19 (no result: PGC1a acetyl inh)
C[C@@H]1CN([C@@H](C)CO)C(=O)Cc2cc(NC(=O)c3ccncc3)ccc2O[C@H]1CN(C)Cc1ccncc1	none (no result: FN deposition inh)
C[C@H](CO)N1C[C@H](C)[C@H](CN(C)Cc2cccc(C(F)(F)F)c2)Oc2ncc(C#Cc3ccccc3)cc2C1=O	SIRT5 inh 28.6 (no result: FN deposition inh)
C[C@@H]1CN([C@@H](C)CO)S(=O)(=O)c2ccc(-c3ccccc3)cc2O[C@H]1CN(C)Cc1cccc(F)c1	none
O=C(Nc1nc(-c2ccc(S(=O)(=O)N3CCOCC3)cc2)cs1)c1ccccc1	FGF22 binding 43.8 (no result: SIRT5 inh)
CCOC(=O)Cn1c2[n+](c3ccccc31)CC(O)CS2 (stereo not given)	ERAP1 inh 78.2 (no result: FN deposition inh)
C[C@H](CO)N1C[C@H](C)[C@@H](CN(C)CC2CCCC2)Oc2ncc(C#CCc3ccccc3)cc2C1=O	none (no result: FN deposition inh)
CNC(=O)C[C@H]1CC[C@H]2[C@@H](COC[C@@H](O)CN2C(=O)c2ccc3c(c2)OCO3)O1	none
O=C(CCN1CCCCC1)NCC[C@@H]1CC[C@H](NC(=O)C2CCCC2)[C@@H](CO)O1	none (no result: FN deposition inh)
C[C@@H]1CN([C@H](C)CO)C(=O)c2cc(NC(=O)Nc3cccc4ccccc34)ccc2O[C@@H](C)CCCCO[C@@H]1CN(C)C(=O)NC1CCCCC1	none (no result: FN deposition inh)
Cc1ccc(SCC(=O)N2N=CCC2c2ccccc2)cc1 (stereo not given)	FGF22 binding 43.5
Cn1cnnc1Sc1ccc(C(=O)OCC(=O)NCC(F)(F)F)cc1[N+](=O)[O-]	none
Cc1nn2c(N3CCN(C)CC3)cc(C(C)(C)C)nc2c1-c1ccccc1	SIRT5 inh 15.4 (no result: ERAP1 inh)
COc1ccc(OCC(O)CN(CCO)CC(O)Cn2ccc3ccccc32)cc1 (stereo not given)	FGF22 binding 43.1 (no result: PGC1a acetyl inh)
O=C(Cc1ccccc1)N1CC2(C1)[C@@H](c1ccccc1)[C@@H](CO)N2C(=O)Cc1ccccc1	none (no result: FN deposition inh)
COc1cccc(/C=C2/NC(=O)NC2=O)c1OCC(=O)Nc1ccccc1	FGF22 binding 43.4
O=C(Nc1ccc(-c2nnc3n2CCCCC3)cc1)c1cc2ccccc2o1	FGF22 binding 43.9 (no result: PGC1a acetyl inh)
COC(=O)C1=C(C)NC(=O)/C1=C\c1cc(C)n(-c2cc(C)cc(C)c2)c1C	none (no result: ERAP1 inh, SIRT5 inh, FN deposition inh, FGF22 binding)
CCOc1ccccc1NC(=O)c1c(NC(=O)CCC(=O)O)sc2c1CCCCC2	FN deposition inh 33
CCCCc1nc(SCCN2CCOCC2)c2c(=O)n(C)c(=O)n(C)c2n1	FGF22 binding 43.0

Bioassay records: PubChem BioAssay, Broad Institute
